IDE cell inh: cellular human IDE inhibition; HEK cells, FAbetaB cleavage, fluorescence polarization; P14735; AID 434962; hit rate 0.41% among 320,000; inhibition, % at 5.59 µM;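 active = percent inhibition above the average of all tested compounds plus 3 SD, set per screening campaign, cut at about 16% in these data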;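 also: IDE supplied by intact live HEK cells; FP after avidin binding of uncleaved biotin substrate so inhibition keeps polarization high; 0% = DMSO wells and 100% = 60 µM reference IDE inhibitor Ii1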
HNF4A DNA FP: change in binding of human HNF4 alpha to DNA; HNF4a-FITC DNA binding, fluorescence polarization, 1 h; activity change, % at 10 µM; hit rate 0.3% among 360,000; in the data active = activity change above about 30%, passing the limit was not always enough
Target sequence (P41235 whole entry, looked up): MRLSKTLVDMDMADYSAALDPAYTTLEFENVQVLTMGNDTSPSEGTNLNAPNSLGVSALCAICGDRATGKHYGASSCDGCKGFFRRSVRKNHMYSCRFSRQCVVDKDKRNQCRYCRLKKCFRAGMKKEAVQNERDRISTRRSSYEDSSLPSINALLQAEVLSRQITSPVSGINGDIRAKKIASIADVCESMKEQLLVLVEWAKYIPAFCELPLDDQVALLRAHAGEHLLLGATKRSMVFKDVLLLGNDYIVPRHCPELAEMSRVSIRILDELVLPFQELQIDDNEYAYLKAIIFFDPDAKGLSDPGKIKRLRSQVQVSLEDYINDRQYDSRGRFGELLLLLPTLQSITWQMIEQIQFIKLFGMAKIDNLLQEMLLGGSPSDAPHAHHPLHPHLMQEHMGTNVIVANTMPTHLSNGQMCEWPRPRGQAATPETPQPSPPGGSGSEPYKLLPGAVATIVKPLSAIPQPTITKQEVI
CSN deneddyl inh: CSN deneddylation inhibition; Q92905; AID 651999; inhibition, % at 12.5 µM; Purified CSN, SCF-Nedd8-OG deneddylation, fluorescence polarization; hit rate 0.38% among 360,000;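 active = pattern-corrected inhibition above about 35%, with an unprinted fluorescence ratio check between 0.5 and 1.5, limit read from the data, passing the limit was not always enough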;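 also: 0% = enzyme with substrate and 100% = substrate without enzyme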
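Schedule: reaction 90 min, room temperature / Assay system: HEK293T-derived human Csn5 enzyme / Input: Csn5 at 0.24 nM final / Measure: inhibition of Csn5 cleavage, % / Control set: substrate-only high control, full reaction low control / Technique: fluorescence polarization of the substrate / Buffer or medium: Tris/NaCl/DTT buffer, pH 7.5 / Reagent: SCFSkp2-Nedd8OG substrate at 10 nM final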
TPT1 inh: C. albicans TPT1 enzyme inhibition; hit rate 0.81% among 300,000; recombinant caTPT1, FP RNA substrate dephosphorylation; inhibition, % at 5 µM; AID 1962;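 active = inhibition above the mean of all tested compounds plus 3 SD, set per screening campaign, cut at about 24% in these data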;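 also: plate controls were DMSO alone for no effect and ferristatin control at 100 nM for full effect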
IDE act: boosts human insulin-degrading enzyme activity in HEK cells; P14735; FAbeta-B cleavage, fluorescence polarization; 0% vehicle, 100% cell-free pure enzyme wells; activation, % at 5.96 µM; hit rate 0.073% among 340,000; AID 493087;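 active = activation above the mean of all tested compounds plus 3 SD, set per screening campaign, cut at about 17% in these data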
IDE cell inh cf: confirmation of human insulin-degrading enzyme inhibitors in cells. inhibition, % at 5.59 µM. shares compounds with IDE cell inh. HEK cells, FAbetaB cleavage, fluorescence polarization. hit rate 51% among 1,200;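 active = mean inhibition across triplicate wells above the cutoff set by the earlier primary insulin-degrading enzyme screen, cut at about 16% in these data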;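 also: 0% = DMSO wells and 100% = 60 µM reference IDE inhibitor Ii1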
HEK293 tox: counter-screen for IDE inhibitors: cytotoxicity in HEK cells | AID 449730 | HEK293 cytotoxicity, ATP luminescence | inhibition, % at 5.59 µM | shares compounds with IDE cell inh | hit rate 28% among 1,200; in the data active = inhibition above about 22%;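 also: 0% = vehicle wells and 100% = reference cytotoxic drug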
FP fluor counter: fluorescence interference counter-screen for IDE inhibitors; 30 tested, under 10 active; AID 588718; shares compounds with IDE cell inh; FP counterscreen for fluorescent artifacts, IDE probe project; IC50, µM; call rule not given here
Starred values were filed as active, the others as inactive; x = no result given. In the library only some 1.4% were active in any assay of this set; here they are far more common.

SMILES | IDE cell inh | HNF4A DNA FP | CSN deneddyl inh | TPT1 inh | IDE act | IDE cell inh cf | HEK293 tox | others
Cc1ccc(-c2nc(CS(=O)(=O)CC(=O)Nc3cc(F)ccc3F)c(C)o2)cc1 | 1 | -1 | 4 | 3 | 1 | x | x
CCC(=O)NNC(=S)NC(=O)c1ccc(C)cc1 | -1 | 2 | -3 | -2 | -1 | x | x
Cc1ccc[n+](CC(=O)c2ccc(-c3ccccc3)cc2)c1 | 22* | 0 | -6 | 3 | 1 | 8 | 16
Nc1ncnc2c1ncn2C1OCC(O)C1O (stereo not drawn) | x | -1 | 1 | x | x | x | x
CCCCCCCCN1C(=O)[C@H](CC(=O)N2CCSCC2)C[C@@]2(C(=O)OC)CCCCC=C12 | x | -1 | -2 | x | x | x | x
CCN1C(=O)/C(=C\N2CCN(C(=O)c3ccco3)CC2)SC1=S | -3 | -6 | 2 | 5 | 4 | x | x
COc1ccc(Cl)cc1NC(=O)CSc1nnc(C2CC2)n1N | x | 3 | 1 | x | 0 | x | x
CC[n+]1c(/C=C/N(C)c2ccccc2)n(-c2ccccc2)c2ccc(-c3nc4ccccc4s3)cc21 | 57* | 31 | 28 | 9 | -29 | 22* | 118*
CS(=O)(=O)Nc1cccc(-c2cc(NC=O)c3ncc(-c4ccc(F)c(Cl)c4)n3c2)c1 | x | 8 | 9 | x | x | x | x
CC(C)c1ccccc1NC(=O)COC(=O)c1cccnc1 | -1 | 2 | 0 | -1 | -1 | x | x
CC(C)(C)c1ccc(C(=O)NNc2cc(N3CCOCC3)nc(N3CCOCC3)n2)cc1 | -8 | 1 | -1 | -1 | 5 | x | x
COc1ccc(Cc2ccccc2C(=O)O)cc1 | x | 1 | -2 | x | 3 | x | x
O=C1C=CC(=O)C(C2=C3C(=O)N(CCc4ccccc4)CC(=O)N3CCC2)=C1 | 40* | x | x | -6 | x | 10 | 124*
COCCNC(=O)CN1C(=O)NC(c2ccccc2)(c2ccccc2)C1=O | 2 | -1 | 2 | 0 | 12 | x | x
COc1ccc([C@H]2CC(=O)C[C@@H](CCn3cc(C(C)C)nn3)O2)cc1 | x | -1 | -2 | x | x | x | x
CCn1c(=O)c(C(=O)CN2CCCc3ccccc32)c(N)n(Cc2ccccc2)c1=O | 37* | 88 | 48* | 14 | -4 | 10 | 17
CC1(C(=O)Nc2cnc3ccccc3c2)CCN1Cc1cc2ccccc2o1 (stereo not drawn) | x | -4 | 7 | x | x | x | x
Cc1ccc(N2CC(C(=O)N3CCC(C(=O)Nc4ccc(Br)cc4)CC3)CC2=O)cc1 (stereo not drawn) | 17* | 0 | 3 | 0 | -7 | 7 | 12
Cc1noc(C)c1CSCC(=O)N1CCN(c2ccc(F)cc2)CC1 | 9 | 2 | 0 | -3 | 0 | x | x
CC1CCN(c2ccc3c(c2)S(=O)(=O)c2cccc(C(=O)O)c2C3=O)CC1 | 32* | 28 | 14 | x | -32 | 48* | 5
CCC(C)NC(=O)C1CCN(S(=O)(=O)c2ccc(-n3cnnn3)cc2)CC1 (stereo not drawn) | 3 | 5 | -3 | -1 | 2 | x | x
COc1ccc(NC(=O)c2ccc(-c3ccccc3)cc2)cc1S(=O)(=O)N1CCOCC1 | 22* | -1 | 2 | 2 | -25 | 19* | 61*
Cc1ccc(NC(=O)CSc2nnc(-c3cccc(Cl)c3)n2Cc2ccco2)c(C)c1 | x | x | x | x | x | x | x | FP fluor counter=>55
CC(=O)NC(CC(=O)NC1CCCc2ccccc21)c1ccccc1 (stereo not drawn) | -3 | -3 | 1 | 3 | 2 | x | x
Cc1nc2c(ccc3nc(NC(=O)c4ccc5c(c4)OCCO5)sc32)s1 | 19* | 21 | 45* | -3 | -21 | 6 | 31*
SMILES | IDE cell inh | HNF4A DNA FP | CSN deneddyl inh | TPT1 inh | IDE act | IDE cell inh cf | HEK293 tox | others
COc1ccc(-c2sc(Nc3ccccc3)n[n+]2-c2ccc(F)cc2)cc1Br | -4 | 2 | 3 | -2 | 7 | x | x
CCCCc1cc(=O)oc2cc(OCC(=O)N3CCC(C(N)=O)CC3)ccc12 | 18* | -1 | -6 | -3 | -3 | 8 | 9
Cc1cc(Br)cn2c(Cc3ccccc3)c(-c3ccccc3)nc12 | x | -1 | 0 | x | x | x | x
CS(=O)(=O)c1ccc(N)c(SSc2cc(S(C)(=O)=O)ccc2N)c1 | 30* | 8 | 0 | 1 | -24 | 27* | 7
Cc1cccc(C)c1N1CCN(C(c2cc3ccccc3o2)c2nnnn2C(C)(C)C)CC1 (stereo not drawn) | x | 4 | 7 | x | x | x | x
O=C(Nc1ccccc1)N1CCN(c2nc3ccccc3s2)CC1 | 18* | -2 | -4 | -3 | -19 | 4 | 30*
COc1cc(OC)cc(C(=O)Nc2cccc(NC(=O)c3cc(OC)cc(OC)c3)n2)c1 | 17* | -1 | 4 | -3 | -4 | 4 | 17
CCCCc1cc(=O)oc2c(C)c(OCC(=O)N3C[C@H]4C[C@@H](C3)c3cccc(=O)n3C4)ccc12 | 23* | 2 | 5 | -1 | -21 | 7 | 15
Cc1cc(N2CCN(C(=O)/C=C/C(=O)O)CC2)c2ccccc2n1 | 2 | -1 | -1 | 0 | 2 | x | x
O=C1NC[C@H](CCCCN2CCN(CC3CCCCC3)C(=O)C2=O)N(CC2CCCCC2)C1=O | x | -2 | -6 | x | x | x | x
O=C(NNC(=O)c1ccc(Cl)cc1Cl)c1csc(-c2cccnc2)n1 | 21* | -1 | -6 | -3 | 0 | 9 | 11
COc1cc(/C=N\NC(=O)c2ccc(-c3ccccc3)cc2)cc(OC)c1O | 19* | -3 | 2 | -2 | -12 | 12 | 11
CC(=O)Nc1cc(N=Cc2ccc(O)cc2O)c(Cl)cc1Cl | 18* | -3 | -5 | -4 | -55 | 32* | 11
O=C1O[C@@H](c2ccccc2)C[C@@H](O)C(=O)CCc2ccccc21 | x | 0 | -2 | x | x | x | x
CC(=O)N(c1ccc2oc(=O)sc2c1)S(=O)(=O)c1ccccc1 | 23* | -1 | 3 | 3 | -14 | 11 | 7
Cc1ccc(OCCSc2nnc(-c3ccncc3)n2C)cc1 | 36* | -1 | 5 | -2 | -39 | 12 | 8
C[C@H](CO)N1C[C@H](C)[C@@H](CN(C)C(=O)Nc2cccc(F)c2)Oc2ncc(Br)cc2C1=O | x | -1 | 0 | x | x | x | x
CCC(=O)NC(c1ccco1)c1cc(Cl)c2ccccc2c1O (stereo not drawn) | 16* | -4 | -9 | x | -9 | 9 | 12
Cc1nc2ccc(NC(=O)c3ccc(Cl)c(S(=O)(=O)N(C)c4ccccc4)c3)cc2s1 | 26* | 4 | 5 | 0 | -6 | 3 | 54*
Cc1oc2cc3oc(=O)c(CCC(=O)N4C[C@H]5C[C@@H](C4)c4cccc(=O)n4C5)c(C)c3cc2c1C | 18* | 1 | 2 | -4 | -20 | 9 | 14
Clc1ccc(/C=C/c2ncc[nH]2)c(Cl)c1 | 18* | -3 | 7 | 2 | -18 | 8 | 19

Screening data (PubChem BioAssay)
